Measurements from ChEMBL document CHEMBL1149027, “Anti-AIDS agents, 10. Acacetin-7-O-beta-D-galactopyranoside, an anti-HIV principle from Chrysanthemum morifolium and a structure-activity correlation with some related flavonoids” (J Nat Prod, 1994).

Columns and labels:
[1] = test system: Human immunodeficiency virus 1; test: Antiviral activity against HIV1 3B infected in human H9 cells assessed as inhibition of viral replication after 3 days by p24 antigen capture assay; format: functional, organism-based; settings: Human immunodeficiency virus 1, 3B, H9, 72 h
H9 = test: Cytotoxicity against human H9 cells after 3 days; format: cell-based; settings: H9, 72 h
Summary of the method: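 Uninfected H9 lymphocytes, given the same 1 h mock incubation at 37° and washing, resuspended at 4 × 10^5 cells/ml. Cultured 3 days at 37° with compound. Cell density counted; IC50 = concentration inhibiting uninfected growth by 50%.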

[2] = Therapeutic index, ratio of IC50 for human H9 cells to EC50 for HIV1 3B; format: cell-based; settings: read-out: TI

| SMILES | EC50 [1] | IC50 (H9) | selectivity ratio [2] |
| --- | --- | --- | --- |
| O=c1c(O)c(-c2ccccc2)oc2ccccc12 [FLAVONOL] | 13 µM | 17 µM | 1 |
| COc1ccc(-c2cc(=O)c3c(O)cc(O[C@@H]4O[C@H](CO)[C@H](O)[C@H](O)[C@H]4O)cc3o2)cc1 | 8 µM | 37 µM | 5 |
| O=c1c(O)c(-c2ccc(O)cc2O)oc2cc(O)cc(O)c12 [MORIN] | > 331 µM | > 331 µM | – |
| CC(=O)OC[C@H]1O[C@@H](Oc2cc(OC(C)=O)c3c(=O)cc(-c4ccc(OC(C)=O)c(OC(C)=O)c4)oc3c2)[C@H](OC(C)=O)[C@@H](OC(C)=O)[C@@H]1OC(C)=O | 6 µM | 6 µM | 1 |
| O=C(CNC(=O)OCc1ccccc1)Oc1cc(O)c2c(=O)cc(-c3ccccc3)oc2c1 | 9 µM | 30 µM | 3 |
| O=c1cc(-c2ccccc2Cl)oc2cc(O)cc(O)c12 | 5 µM | 17 µM | 3 |
| O=c1c(O)c(-c2cc(O)c(O)c(O)c2)oc2cc(O)cc(O)c12 [MYRICETIN] | 35 µM | 69 µM | 2 |
| Nc1c(O)cc(O)c2c(=O)cc(-c3ccccc3)oc12 | 11 µM | 34 µM | 3 |
| O=C1C[C@@H](c2ccc(O)cc2)Oc2cc(O)cc(O)c21 [NARINGENIN] | 92 µM | 294 µM | 3 |
| O=C1CC(c2ccccc2)Oc2ccccc21 (stereo not drawn) [FLAVANONE] | 58 µM | 45 µM | 1 |
| O=c1c(O)c(-c2ccccc2)oc2cc(O)cc(O)c12 [GALANGIN] | 28 µM | 44 µM | 2 |
| O=c1cc(-c2ccc(O)cc2)oc2cc(O[C@@H]3O[C@H](CO)C(O)[C@H](O)[C@H]3O)cc(O)c12 (single isomer, unassigned) [APIGETRIN] | 61 µM | 115 µM | 2 |
| O=c1cc(C2CCCCC2)oc2cc(O)cc(O)c12 | 19 µM | 42 µM | 2 |
| O=c1cc(-c2ccc(Cl)cc2)oc2cc(O)cc(O)c12 | 4 µM | 16 µM | 4 |
| O=c1cc(-c2ccccc2)oc2c(O)c(O)ccc12 [7,8-DIHYDROXYFLAVONE] | 10 µM | 14 µM | 1 |
| O=c1cc(-c2ccccc2)oc2c([N+](=O)[O-])c(O)cc(O)c12 | 12 µM | 12 µM | 1 |
| O=c1cc(-c2ccccc2)oc2c([N+](=O)[O-])c(O)c([N+](=O)[O-])c(O)c12 | 372 µM | 372 µM | 1 |
| O=c1c(O)c(-c2ccc(O)c(O)c2)oc2cc(O)ccc12 [FISETIN] | 122 µM | 157 µM | 1 |

| SMILES | EC50 [1] | IC50 (H9) | selectivity ratio [2] |
| --- | --- | --- | --- |
| O=c1cc(-c2ccc(O)c(O)c2)oc2cc(O[C@@H]3O[C@H](CO)[C@@H](O)[C@H](O)[C@H]3O)cc(O)c12 [GALUTEOLIN] | 7 µM | 25 µM | 3 |
| O=c1cc(-c2ccc(Br)cc2)oc2cc(O)cc(O)c12 | 5 µM | 21 µM | 4 |
| O=c1cc(-c2ccc(O)cc2)oc2cc(O)cc(O)c12 [APIGENIN] | 9 µM | 35 µM | 4 |
| CC(=O)Oc1cc(OC(C)=O)c2c(=O)cc(-c3ccccc3)oc2c1 [CHRYSIN DIACETATE] | 56 µM | > 373 µM | – |
| Cc1cn([C@H]2C[C@H](N=[N+]=[N-])[C@@H](CO)O2)c(=O)[nH]c1=O [ZIDOVUDINE] | 0.04 µM | – | – |
| O=c1cc(-c2ccccc2)oc2cc(O)cc(O)c12 [CHRYSIN] | 5 µM | 47 µM | 9 |
| O=c1cc(-c2ccc(O)c(O)c2)oc2cc(O)cc(O)c12 [LUTEOLIN] | 10 µM | 16 µM | 2 |
| COc1ccc([C@@H]2CC(=O)c3c(O)cc(O[C@@H]4O[C@H](CO[C@@H]5O[C@@H](C)[C@H](O)[C@@H](O)[C@H]5O)[C@@H](O)[C@H](O)[C@H]4O)cc3O2)cc1O [HESPERIDIN] | > 164 µM | > 164 µM | – |
| Oc1cc(O)c2c(c1)O[C@H](c1ccc(O)c(O)c1)[C@@H](O)C2 [CIANIDANOL] | > 345 µM | > 345 µM | – |
| O=c1cc(-c2ccc(F)cc2)oc2cc(O)cc(O)c12 | 4 µM | 13 µM | 3 |
| O=c1cc(-c2ccccc2)oc2ccccc12 [FLAVONE] | 50 µM | 68 µM | 1 |
| O=c1c(O)c(-c2ccc(O)c(O)c2)oc2cc(O)cc(O)c12 [QUERCETIN] | 132 µM | 132 µM | 1 |
| CCCc1cc(=O)c2c(O)cc(O)cc2o1 | 27 µM | 73 µM | 3 |
| Cc1cc(=O)c2c(O)cc(O)cc2o1 [NOREUGENIN] | 49 µM | 214 µM | 4 |
| COc1ccc(-c2cc(=O)c3c(O)cc(O[C@@H]4O[C@H](CO[C@@H]5O[C@H](C)[C@@H](O)[C@H](O)[C@@H]5O)[C@@H](O)[C@H](O)[C@H]4O)cc3o2)cc1 | > 231 µM | > 231 µM | – |
| O=C(O)[C@H]1O[C@@H](Oc2cc3oc(-c4ccccc4)cc(=O)c3c(O)c2O)[C@H](O)[C@@H](O)[C@@H]1O [BAICALIN] | 112 µM | 72 µM | < 1 |
| O=c1cc(-c2cccc(Cl)c2)oc2cc(O)cc(O)c12 | 4 µM | 14 µM | 3 |
